Data from publication PMC3130141 (Archives of Drug Information, 2011).

Columns and labels:
[1] = test system: Japanese patients with advanced solid tumors; assay: Adverse events by CTCAE version 3.0, Phase I dose-escalation study; assay type: in vivo, human
[2] = Plasma pharmacokinetics, non-compartmental analysis; assay type: in vivo, human; conditions: for clearance / AUC(0-inf) / AUC(0-t) / Cmax / MRT / Vd / concentration at 24 h / half-life: human, plasma
In short: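 Plasma was sampled pre- and post-dose daily on days 1–8 of cycle 1 and on day 1 of cycle 2, after a 1-h iv infusion. Analysis was non-compartmental: Cmax by inspection; λz by log-linear terminal regression; AUC0–24h by linear trapezoidal rule, extrapolated to infinity via λz; CL as dose/AUC. Values are geometric mean (CV%) per cohort.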

[3] = all doses 10-25 mg, 18 patients

Cc1ccc(C(=O)N(CCCN)C(c2nc3snc(C)c3c(=O)n2Cc2ccccc2)C(C)C)cc1 (centres unmarked) [AZD4877]
Anorexia, patients with CTCAE grade ≥3 event ([1]; 10 mg (N = 3)): 0 N (%)
Any grade ≥3 event, patients with CTCAE grade ≥3 event ([1]; 10 mg (N = 3)): 0 N (%)
Constipation, CTCAE any grade, patients with AEs ([1]; 10 mg (N = 3)): 1 (33) N (%)
Constipation, patients with CTCAE grade ≥3 event ([1]; 10 mg (N = 3)): 0 N (%)
Diarrhea, CTCAE any grade, patients with AEs ([1]; 10 mg (N = 3)): 2 (67) N (%)
Dizziness, CTCAE any grade, patients with AEs ([1]; 10 mg (N = 3)): 2 (67) N (%)
Fatigue, CTCAE any grade, patients with AEs ([1]; 10 mg (N = 3)): 1 (33) N (%)
Fatigue, patients with CTCAE grade ≥3 event ([1]; 10 mg (N = 3)): 0 N (%)
Febrile neutropenia, patients with CTCAE grade ≥3 event ([1]; 10 mg (N = 3)): 0 N (%)
Insomnia, CTCAE any grade, patients with AEs ([1]; 10 mg (N = 3)): 1 (33) N (%)
Nasopharyngitis, CTCAE any grade, patients with AEs ([1]; 10 mg (N = 3)): 0 N (%)
Nausea, CTCAE any grade, patients with AEs ([1]; 10 mg (N = 3)): 2 (67) N (%)
Neutropenia, patients with CTCAE grade ≥3 event ([1]; 10 mg (N = 3)): 0 N (%)
Pyrexia, CTCAE any grade, patients with AEs ([1]; 10 mg (N = 3)): 0 N (%)
Rash, CTCAE any grade, patients with AEs ([1]; 10 mg (N = 3)): 0 N (%)
Urinary tract infection, patients with CTCAE grade ≥3 event ([1]; 10 mg (N = 3)): 0 N (%)
Anorexia, patients with CTCAE grade ≥3 event ([1]; 15 mg (N = 3)): 0 N (%)
Any grade ≥3 event, patients with CTCAE grade ≥3 event ([1]; 15 mg (N = 3)): 0 N (%)
Constipation, CTCAE any grade, patients with AEs ([1]; 15 mg (N = 3)): 0 N (%)
Constipation, patients with CTCAE grade ≥3 event ([1]; 15 mg (N = 3)): 0 N (%)
Diarrhea, CTCAE any grade, patients with AEs ([1]; 15 mg (N = 3)): 1 (33) N (%)
Dizziness, CTCAE any grade, patients with AEs ([1]; 15 mg (N = 3)): 0 N (%)
Fatigue, CTCAE any grade, patients with AEs ([1]; 15 mg (N = 3)): 1 (33) N (%)
Fatigue, patients with CTCAE grade ≥3 event ([1]; 15 mg (N = 3)): 0 N (%)
Febrile neutropenia, patients with CTCAE grade ≥3 event ([1]; 15 mg (N = 3)): 0 N (%)
Insomnia, CTCAE any grade, patients with AEs ([1]; 15 mg (N = 3)): 0 N (%)
Nasopharyngitis, CTCAE any grade, patients with AEs ([1]; 15 mg (N = 3)): 0 N (%)
Nausea, CTCAE any grade, patients with AEs ([1]; 15 mg (N = 3)): 1 (33) N (%)
Neutropenia, patients with CTCAE grade ≥3 event ([1]; 15 mg (N = 3)): 0 N (%)
Pyrexia, CTCAE any grade, patients with AEs ([1]; 15 mg (N = 3)): 3 (100) N (%)
Rash, CTCAE any grade, patients with AEs ([1]; 15 mg (N = 3)): 3 (100) N (%)
Urinary tract infection, patients with CTCAE grade ≥3 event ([1]; 15 mg (N = 3)): 0 N (%)
Anorexia, patients with CTCAE grade ≥3 event ([1]; 20 mg (N = 6)): 0 N (%)
Any grade ≥3 event, patients with CTCAE grade ≥3 event ([1]; 20 mg (N = 6)): 1 (17) N (%)
Constipation, CTCAE any grade, patients with AEs ([1]; 20 mg (N = 6)): 1 (17) N (%)
Constipation, patients with CTCAE grade ≥3 event ([1]; 20 mg (N = 6)): 0 N (%)
Diarrhea, CTCAE any grade, patients with AEs ([1]; 20 mg (N = 6)): 0 N (%)
Dizziness, CTCAE any grade, patients with AEs ([1]; 20 mg (N = 6)): 3 (50) N (%)
Fatigue, CTCAE any grade, patients with AEs ([1]; 20 mg (N = 6)): 2 (33) N (%)
Fatigue, patients with CTCAE grade ≥3 event ([1]; 20 mg (N = 6)): 0 N (%)
Febrile neutropenia, patients with CTCAE grade ≥3 event ([1]; 20 mg (N = 6)): 0 N (%)
Insomnia, CTCAE any grade, patients with AEs ([1]; 20 mg (N = 6)): 2 (33) N (%)
Nasopharyngitis, CTCAE any grade, patients with AEs ([1]; 20 mg (N = 6)): 2 (33) N (%)
Nausea, CTCAE any grade, patients with AEs ([1]; 20 mg (N = 6)): 1 (17) N (%)
Neutropenia, patients with CTCAE grade ≥3 event ([1]; 20 mg (N = 6)): 1 (17) N (%)
Pyrexia, CTCAE any grade, patients with AEs ([1]; 20 mg (N = 6)): 2 (33) N (%)
Rash, CTCAE any grade, patients with AEs ([1]; 20 mg (N = 6)): 2 (33) N (%)
Urinary tract infection, patients with CTCAE grade ≥3 event ([1]; 20 mg (N = 6)): 0 N (%)
Patients who withdrew from the study due to an AE ([1]; 20 mg dose cohort, grade 2 cystitis): one patient
Anorexia, patients with CTCAE grade ≥3 event ([1]; 25 mg (N = 6)): 1 (17) N (%)
Any grade ≥3 event, patients with CTCAE grade ≥3 event ([1]; 25 mg (N = 6)): 2 (33) N (%)
Constipation, CTCAE any grade, patients with AEs ([1]; 25 mg (N = 6)): 2 (33) N (%)
Constipation, patients with CTCAE grade ≥3 event ([1]; 25 mg (N = 6)): 1 (17) N (%)
Diarrhea, CTCAE any grade, patients with AEs ([1]; 25 mg (N = 6)): 2 (33) N (%)
Dizziness, CTCAE any grade, patients with AEs ([1]; 25 mg (N = 6)): 0 N (%)
Fatigue, CTCAE any grade, patients with AEs ([1]; 25 mg (N = 6)): 3 (50) N (%)
Fatigue, patients with CTCAE grade ≥3 event ([1]; 25 mg (N = 6)): 1 (17) N (%)
Febrile neutropenia, patients with CTCAE grade ≥3 event ([1]; 25 mg (N = 6)): 1 (17) N (%)
Insomnia, CTCAE any grade, patients with AEs ([1]; 25 mg (N = 6)): 1 (17) N (%)
Nasopharyngitis, CTCAE any grade, patients with AEs ([1]; 25 mg (N = 6)): 2 (33) N (%)
Nausea, CTCAE any grade, patients with AEs ([1]; 25 mg (N = 6)): 3 (50) N (%)
Neutropenia, patients with CTCAE grade ≥3 event ([1]; 25 mg (N = 6)): 0 N (%)
Pyrexia, CTCAE any grade, patients with AEs ([1]; 25 mg (N = 6)): 1 (17) N (%)
Rash, CTCAE any grade, patients with AEs ([1]; 25 mg (N = 6)): 0 N (%)
Urinary tract infection, patients with CTCAE grade ≥3 event ([1]; 25 mg (N = 6)): 1 (17) N (%)
Anorexia, patients with CTCAE grade ≥3 event ([1]; Total, all doses (N = 18)): 1 (6) N (%)
Any grade ≥3 event, patients with CTCAE grade ≥3 event ([1]; Total, all doses (N = 18)): 3 (17) N (%)
Constipation, CTCAE any grade, patients with AEs ([1]; Total, all doses (N = 18)): 4 (22) N (%)
Constipation, patients with CTCAE grade ≥3 event ([1]; Total, all doses (N = 18)): 1 (6) N (%)
Diarrhea, CTCAE any grade, patients with AEs ([1]; Total, all doses (N = 18)): 5 (28) N (%)
Dizziness, CTCAE any grade, patients with AEs ([1]; Total, all doses (N = 18)): 5 (28) N (%)
Fatigue, CTCAE any grade, patients with AEs ([1]; Total, all doses (N = 18)): 7 (39) N (%)
Fatigue, patients with CTCAE grade ≥3 event ([1]; Total, all doses (N = 18)): 1 (6) N (%)
Febrile neutropenia, patients with CTCAE grade ≥3 event ([1]; Total, all doses (N = 18)): 1 (6) N (%)
Insomnia, CTCAE any grade, patients with AEs ([1]; Total, all doses (N = 18)): 4 (22) N (%)
Nasopharyngitis, CTCAE any grade, patients with AEs ([1]; Total, all doses (N = 18)): 4 (22) N (%)
Nausea, CTCAE any grade, patients with AEs ([1]; Total, all doses (N = 18)): 7 (39) N (%)
Neutropenia, patients with CTCAE grade ≥3 event ([1]; Total, all doses (N = 18)): 1 (6) N (%)
Pyrexia, CTCAE any grade, patients with AEs ([1]; Total, all doses (N = 18)): 6 (33) N (%)
Rash, CTCAE any grade, patients with AEs ([1]; Total, all doses (N = 18)): 5 (28) N (%)
Urinary tract infection, patients with CTCAE grade ≥3 event ([1]; Total, all doses (N = 18)): 1 (6) N (%)
Deaths during the study ([1]; all doses 10-25 mg): no deaths
Patients reporting fatigue (AE) [1, 3]: 39%
Patients reporting nausea (AE) [1, 3]: 39%
Patients reporting pyrexia (AE) [1, 3]: 33%
Patients who experienced at least one AE [1, 3]: All patients
Patients who experienced CTCAE grade ≥3 events ([1]; all doses, 18 patients, one in 20 mg, two in 25 mg cohort): Three
Tolerability ([1]; doses up to 25 mg weekly): generally well tolerated
Dose proportionality of exposure ([2]; 10-25 mg): not fully dose proportional
clearance ([2]; intravenous, 25 mg): 325 to 373 mL/min
AUC(0-inf) ([2]; iv, 10 mg): 447 ng·h/mL
AUC(0-t) ([2]; iv, 10 mg): 234 ng·h/mL
Cmax ([2]; iv, 10 mg): 63.4 ng/mL
MRT ([2]; iv, 10 mg): 34.2 h
Vd ([2]; iv, 10 mg): 766 L
clearance ([2]; iv, 10 mg): 373 mL/min
concentration at 24 h ([2]; iv, 10 mg): 4.9 ng/mL
half-life ([2]; iv, 10 mg): 28.7 h
AUC(0-inf) ([2]; iv, 15 mg): 671 ng·h/mL
AUC(0-t) ([2]; iv, 15 mg): 424 ng·h/mL
Cmax ([2]; iv, 15 mg): 99.7 ng/mL
MRT ([2]; iv, 15 mg): 22.9 h
Vd ([2]; iv, 15 mg): 512 L
clearance ([2]; iv, 15 mg): 372 mL/min
concentration at 24 h ([2]; iv, 15 mg): 7.8 ng/mL
half-life ([2]; iv, 15 mg): 20.3 h
AUC(0-inf) ([2]; iv, 20 mg): 1430 ng·h/mL
AUC(0-t) ([2]; iv, 20 mg): 882 ng·h/mL
Cmax ([2]; iv, 20 mg): 218 ng/mL
MRT ([2]; iv, 20 mg): 22.4 h
Vd ([2]; iv, 20 mg): 314 L
clearance ([2]; iv, 20 mg): 233 mL/min
concentration at 24 h ([2]; iv, 20 mg): 14.9 ng/mL
half-life ([2]; iv, 20 mg): 21.3 h
AUC(0-inf) ([2]; iv, 25 mg): 1280 ng·h/mL
AUC(0-t) ([2]; iv, 25 mg): 838 ng·h/mL
Cmax ([2]; iv, 25 mg): 224 ng/mL
MRT ([2]; iv, 25 mg): 22.2 h
Vd ([2]; iv, 25 mg): 432 L
clearance ([2]; iv, 25 mg): 325 mL/min
concentration at 24 h ([2]; iv, 25 mg): 13.6 ng/mL
half-life ([2]; iv, 25 mg): 21.1 h
